Compound activity deposited in PubChem by Broad Institute.
This excerpt belongs to a sample that is enriched for hits.
GASC1 inh: inhibitors of GASC-1 (KDM4C) histone demethylase, primary screen, biochemical, single concentration HTS; 0.15% of 96,000 active; GST-KDM4C 2-372, H3K9me3 peptide, LANCE TR-FRET; inhibition, % at 12.5 µM; Lysine-specific demethylase 4C (Homo sapiens), Q9H3R0; AID 720574, 2013;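 active = mean replicate inhibition above about 25%, with at least 55% of replicates also reaching it, limit read from the data, passing the limit was not always enough; inconclusive = only one of those two conditions met; inactive = neither condition met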
Target sequence (Q9H3R0 2-372 limits assumed): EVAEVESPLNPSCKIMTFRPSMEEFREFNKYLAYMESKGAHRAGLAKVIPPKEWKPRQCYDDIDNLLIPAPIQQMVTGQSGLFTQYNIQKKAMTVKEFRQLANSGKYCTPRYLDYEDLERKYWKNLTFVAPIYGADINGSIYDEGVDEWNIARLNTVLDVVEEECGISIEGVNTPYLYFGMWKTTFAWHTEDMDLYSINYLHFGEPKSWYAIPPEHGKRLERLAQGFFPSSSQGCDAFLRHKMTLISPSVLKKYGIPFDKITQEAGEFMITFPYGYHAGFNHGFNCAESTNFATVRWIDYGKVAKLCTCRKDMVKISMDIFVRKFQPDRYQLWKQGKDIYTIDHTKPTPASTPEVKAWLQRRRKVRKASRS
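Compound: one test concentration per compound; Material: GST-GASC-1 enzyme fragment 2-372; Amount: GASC-1 enzyme at 10 nM final in reaction; Also added: H3K9me3 peptide substrate, Fe(II), 2-oxoglutarate; Technique: LANCE TR-FRET; Times: 30 min demethylation and 1 h detection at room temperature.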
IDH1 R132H inh: inhibitors of IDH1 R132H reductase, primary screen, biochemical, plate reader, single point; diaphorase/resazurin fluorescence, 60 min; inhibition, % at 10 µM; 0.18% of 70,000 active; AID 624101, 2012; Isocitrate dehydrogenase [NADP] cytoplasmic (Homo sapiens), O75874; in the data active = inhibition above about 34%; inconclusive = no clear call, values can overlap the other calls; inactive = below about 11%
T cruzi growth-1: T. cruzi intracellular proliferation inhibitors, primary screen, cell-based, beta-gal Tulahuen parasites, NIH3T3 host, luminescence; inhibition, % at 8.34 µM; 5.9% of 77,000 active; AID 624255, 2012; T. cruzi beta-gal in NIH3T3, GalScreen luminescence, 90 h;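 active = mean inhibition above about 93%, with at least 55% of replicates each passing it, limit read from the data, passing the limit was not always enough; inconclusive = only one of those two conditions holds; inactive = neither condition holds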
T cruzi growth-2: T. cruzi intracellular proliferation inhibitors, confirmation, cell-based, NIH3T3 host, beta-gal parasite, luminescence, cherry-pick; shares compounds with T cruzi growth-1; T. cruzi beta-gal in NIH3T3, GalScreen luminescence, 90 h; inhibition, % at 8.35 µM; 72% of 5,600 active; AID 651739, 2012;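 active = mean replicate inhibition above about 95% and at least 55% of replicates individually reaching it, limit read from the data; inconclusive = only one of the two criteria is met; inactive = neither criterion is met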
T cruzi growth-3: inhibitors of intracellular T. cruzi replication, confirmation, NIH3T3 host cells, beta-gal parasites, cherry-pick, set 2; shares compounds with T cruzi growth-1; T. cruzi beta-gal in NIH3T3, GalScreen luminescence, 90 h; inhibition, % at 2.09 µM; 21% of 5,600 active; AID 651740, 2012;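 active = mean inhibition above about 95%, with at least 55% of replicates also reaching it, limit read from the data; inconclusive = meets just one of the two conditions; inactive = meets neither condition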
3T3 cytotox: cytotoxicity in mouse NIH/3T3 fibroblasts, confirmation, cytotoxicity control for T. cruzi proliferation inhibitor project, cell-based, cherry-pick, single point | AID 651742, 2012 | 14% of 5,600 active | shares compounds with T cruzi growth-1 | NIH/3T3 viability, CellTiter-Glo ATP luminescence, 90 h | cytotoxicity (signal decrease), % at 8.35 µM;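 active = mean signal decrease across replicates above about 35% based on untreated-well scatter, with enough replicates individually passing, limit read from the data; inconclusive = no rule stated though some were filed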
NIH3T3 tox 2: NIH/3T3 fibroblast cytotoxicity, confirmation, cytotoxicity control, cell-based, cherry-pick, single point, set 2. shares compounds with T cruzi growth-1. NIH/3T3 viability, CellTiter-Glo ATP luminescence, 90 h. inhibition, % at 24.9 µM. 56% of 5,600 active. AID 651744, 2012;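 active = mean loss of cell viability signal at or above a set limit, and enough replicates individually reaching it; inconclusive = meets only the mean limit or only the replicate share; inactive = meets neither condition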
Numbers stand for hits; i = inactive; ? = inconclusive; nt = no result shown; ! = a repeat was not active.

SMILES	GASC1 inh	IDH1 R132H inh	T cruzi growth-1	T cruzi growth-2	T cruzi growth-3	3T3 cytotox	NIH3T3 tox 2
C[C@@H](O)C#Cc1ccc([C@H]2[C@H]3CN(S(=O)(=O)Cc4ccccc4)CCCCN3[C@H]2CO)cc1	i	nt	i	nt	nt	nt	nt
CC(=O)N1CCCCN2[C@H](CO)[C@@H](c3ccc(-c4ccc(F)cc4)cc3)[C@@H]2C1	i	nt	i	nt	nt	nt	nt
C[C@H](CO)N1C[C@H](C)[C@@H](CN(C)Cc2ccc(-c3ccccc3)cc2)Oc2c(NC(=O)c3ccncc3)cccc2C1=O	i	nt	102	105	98	49	36
COc1cc(C2c3c(cc(OC)c(O)c3O)CC(CO)C2CO[C@@H]2O[C@H](C(=O)O)[C@@H](O)[C@H](O)[C@H]2O)cc(OC)c1O (some centres not stated)	nt	i	nt	nt	nt	nt	nt
C[C@@H]1CN([C@@H](C)CO)S(=O)(=O)c2ccc(C3=CCCCC3)cc2O[C@@H]1CN(C)Cc1ccccc1	i	i	122	100	117	i	106
O=C(Nc1ccc(F)cc1)N1CCCCN2[C@H](CO)[C@H](c3ccc(C#CC4CC4)cc3)[C@@H]2C1	i	nt	106	107	i	i	i
Cc1noc(C)c1S(=O)(=O)Nc1cccc2c1O[C@H](CN(C)Cc1ccc(-c3ccccc3)cc1)[C@H](C)CN([C@H](C)CO)C2=O	i	i	108	i	i	i	i
CCc1c(C)sc(NC(=S)Nc2cc(OC)c(Cl)cc2OC)c1C(=O)OC	nt	i	nt	nt	nt	nt	nt
CC(=O)c1ccc(NC(=O)CSc2nnc(C34CC5CC(CC(C5)C3)C4)n2C)cc1	nt	i	nt	nt	nt	nt	nt
O=C(CN1C(=O)C2C3C=CC(C4CC34)C2C1=O)Nc1ccc(Oc2ccc(Br)cc2)cc1 (configuration not stated)	nt	i	nt	nt	nt	nt	nt
CC(C)NC(=O)Nc1ccc2c(c1)CC(=O)N([C@H](C)CO)C[C@H](C)[C@H](CN(C)Cc1ccc(Oc3ccccc3)cc1)O2	i	i	i	nt	nt	nt	nt
COc1ccc(OC(=O)N(C)C[C@H]2OCc3cn(nn3)CCCC(=O)N([C@H](C)CO)C[C@H]2C)cc1	i	i	i	nt	nt	nt	nt
COc1cc2c(cc1NC(=O)CN(C)S(=O)(=O)c1ccc(Cl)cc1)oc1ccccc12	nt	i	nt	nt	nt	nt	nt
CS(=O)(=O)N(CC(=O)Nc1ccc(Br)c(Cl)c1)c1cccc([N+](=O)[O-])c1	nt	i	nt	nt	nt	nt	nt
Cc1c(Cl)cccc1NC(=O)CSC1CC(=O)N(c2ccccc2)C1=O (configuration not stated)	nt	i	nt	nt	nt	nt	nt
Cc1cc(=O)[nH]c(SCC(=O)Nc2ccc(I)cc2)n1	nt	i	nt	nt	nt	nt	nt
Cc1ccc(-c2ccc([C@@H]3[C@@H](CO)N4CCCCN(S(=O)(=O)c5cccc(C)c5)C[C@H]34)cc2)cc1	nt	nt	107	101	115	54	104
O=C(CSc1nnnn1-c1ccccc1)Nc1ccc(Br)c(Cl)c1	nt	i	nt	nt	nt	nt	nt
CN1C(=O)c2cc(NC(=O)Cc3cccs3)ccc2OC[C@H]2O[C@H](CC(=O)N[C@H]3CCN(Cc4ccccc4)C3)CC[C@@H]21	i	nt	104.8	?	i	i	i
C[C@@H](O)C#Cc1ccc([C@H]2[C@@H](CO)N3CCCCN(S(=O)(=O)Cc4ccccc4)C[C@H]23)cc1	i	nt	i	nt	nt	nt	nt
N#Cc1cccc(-c2ccc3c(c2)[C@@H]2[C@@H](CCN2Cc2cncnc2)[C@@H](CO)N3)c1	i	nt	105	i	i	i	i
COc1ccc(C#Cc2ccc([C@@H]3[C@@H](CO)N4CCCCN(C(=O)Nc5ccc(F)cc5)C[C@H]34)cc2)cc1	i	nt	116	97	120	123	105
O=C(CN(C1CCCCC1)S(=O)(=O)c1ccc(F)cc1)Nc1cc(Cl)ccc1Cl	nt	i	nt	nt	nt	nt	nt
COc1cc2c(cc1NC(=O)CCOc1ccc(C)cc1)oc1ccccc12	nt	i	nt	nt	nt	nt	nt
C[C@@H]1CCCCO[C@H](CN(C)Cc2ccccc2)[C@H](C)CN([C@H](C)CO)C(=O)c2cc(NC(=O)Nc3cccc4ccccc34)ccc2O1	i	i	nt	nt	nt	nt	nt
SMILES	GASC1 inh	IDH1 R132H inh	T cruzi growth-1	T cruzi growth-2	T cruzi growth-3	3T3 cytotox	NIH3T3 tox 2
C/C1=C/CC/C(CO)=C\[C@H]2OC(=O)C(CN3CCCC3C(=O)O)[C@@H]2[C@@H](OC(=O)C(C)CO)C1 (some centres not stated)	nt	i	nt	nt	nt	nt	nt
CN(C)CC(=O)Nc1ccc2c(c1)[C@@H]1C[C@H](CC(=O)N3CCc4ccccc4C3)O[C@H](CO)[C@@H]1O2	i	i	i	nt	nt	nt	nt
C[C@@H]1CCCCO[C@H](CN(C)Cc2ccc3c(c2)OCO3)[C@H](C)CN([C@H](C)CO)C(=O)c2cc(NC(=O)NC3CCCCC3)ccc2O1	i	nt	107	108	i	i	104
C[C@@H]1CN([C@H](C)CO)C(=O)c2cc(NC(=O)Nc3cccc4ccccc34)ccc2O[C@H]1CN(C)Cc1ccc(Cl)c(Cl)c1	i	i	102	102	96	43	29
COc1ccc(NC(=O)c2oc3ccccc3c2NC(=O)Cc2coc3cc(C)cc(C)c23)cc1	nt	i	nt	nt	nt	nt	nt
NC(=O)CSc1nc2sc3c(c2c(=O)n1Cc1ccccc1)CCCC3	nt	i	nt	nt	nt	nt	nt
CC(C)CC#Cc1ccc([C@@H]2[C@H]3CN(S(=O)(=O)Cc4ccccc4)CCCCN3[C@H]2CO)cc1	i	nt	104	99	105	i	106
COc1cccc(NC(=O)N(C)C[C@@H]2Oc3cc(C#Cc4ccc(F)cc4)ccc3S(=O)(=O)N([C@H](C)CO)C[C@H]2C)c1	i	nt	103	98	i	i	55
COC(=O)C[C@@H]1C[C@H]2c3cc(N(C)C)ccc3O[C@H]2[C@@H](CO)O1	nt	i	i	nt	nt	nt	nt
